# Key:
# Cytochrome P450 2D6 = Cytochrome P450 2D6 (Homo sapiens, UniProt P10635); assay: Inhibition of CYP2D6 (unknown origin); format: ADME
# Cytochrome P450 2C9 = Cytochrome P450 2C9 (Homo sapiens, UniProt P11712); assay: Inhibition of CYP2C9 (unknown origin); format: ADME
# hERG (KCNH2) [1] = biological target: T1, hERG (KCNH2) (Homo sapiens, UniProt Q12809); assay: Inhibition of human ERG transfected in CHO cells at 1 uM by patch clamp assay relative to control; format: cell-based; conditions: CHO cells transfected with human ERG
# Method in brief: (§1)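 Whole-cell patch clamp on CHO cells stably transfected with the human ERG gene.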
# Cytochrome P450 3A4 = Cytochrome P450 3A4 (Homo sapiens, UniProt P08684); assay: Inhibition of CYP3A4 (unknown origin); format: ADME
# [2] = Genotoxicity in micronucleus (unknown origin)
# [3] = Distribution coefficient, log D of the compound; format: physicochemical; conditions: octanol/water
# Histamine H3 receptor [4] = biological target: Histamine H3 receptor (Homo sapiens, UniProt Q9Y5N1); assay: Displacement of [3H]N-alpha-methylhistamine from recombinant human histamine H3 receptor transfected in CHO cell membranes after 1 hr by scintillation counting analysis
# Method in brief: (§2)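 Radioligand displacement of [3H]N-α-methylhistamine using membranes from CHO cells stably transfected with recombinant human or rat H3 receptor. Ki is presented as a range of multiple experiments (n ≥ 3).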
# [5] = Solubility of the compound in PBS buffer at pH 7.4; format: physicochemical
# Method in brief: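 Solubility measured in PBS at pH 7.4.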
# [6] = Drug metabolism in mouse liver microsomes at 5 uM after 20 mins; format: ADME, Microsome; conditions: read-out: Drug metabolism
# Method in brief: (§3)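 Substrate at 5 µM incubated at 37 °C for 20 min with in-house liver microsome preparations (human, mouse or rat). Reported as the percentage of parent compound metabolized.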
# Histamine H3 receptor [7] = biological target: Histamine H3 receptor (Rattus norvegicus, UniProt Q9QYN8); assay: Displacement of [3H]N-alpha-methylhistamine from recombinant rat histamine H3 receptor transfected in CHO cell membranes after 1 hr by scintillation counting analysis; parameters: species or system Membrane; method in brief: as §2
# Cytochrome P450 2B6 = biological target: T2, Cytochrome P450 2B6 (Homo sapiens, UniProt P20813); assay: Inhibition of CYP2B6 (unknown origin); format: ADME
# T2 sequence (P20813 whole entry): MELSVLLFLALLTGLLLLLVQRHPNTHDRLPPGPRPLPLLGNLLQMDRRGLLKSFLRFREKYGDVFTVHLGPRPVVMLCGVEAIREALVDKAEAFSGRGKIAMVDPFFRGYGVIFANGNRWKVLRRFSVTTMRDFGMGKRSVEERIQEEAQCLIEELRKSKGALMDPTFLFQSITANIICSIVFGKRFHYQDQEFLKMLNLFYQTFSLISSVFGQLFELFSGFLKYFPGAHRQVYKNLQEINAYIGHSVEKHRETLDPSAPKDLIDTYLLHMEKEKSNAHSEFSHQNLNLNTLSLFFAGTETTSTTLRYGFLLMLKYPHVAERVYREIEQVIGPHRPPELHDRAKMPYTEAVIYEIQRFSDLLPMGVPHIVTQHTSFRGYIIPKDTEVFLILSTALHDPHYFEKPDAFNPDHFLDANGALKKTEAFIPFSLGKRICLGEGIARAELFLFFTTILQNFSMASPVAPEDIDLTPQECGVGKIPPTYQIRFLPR
# Cytochrome P450 1A2 = biological target: T3, Cytochrome P450 1A2 (Homo sapiens, UniProt P05177); assay: Inhibition of CYP1A2 (unknown origin); format: ADME
# T3 sequence (P05177 whole entry): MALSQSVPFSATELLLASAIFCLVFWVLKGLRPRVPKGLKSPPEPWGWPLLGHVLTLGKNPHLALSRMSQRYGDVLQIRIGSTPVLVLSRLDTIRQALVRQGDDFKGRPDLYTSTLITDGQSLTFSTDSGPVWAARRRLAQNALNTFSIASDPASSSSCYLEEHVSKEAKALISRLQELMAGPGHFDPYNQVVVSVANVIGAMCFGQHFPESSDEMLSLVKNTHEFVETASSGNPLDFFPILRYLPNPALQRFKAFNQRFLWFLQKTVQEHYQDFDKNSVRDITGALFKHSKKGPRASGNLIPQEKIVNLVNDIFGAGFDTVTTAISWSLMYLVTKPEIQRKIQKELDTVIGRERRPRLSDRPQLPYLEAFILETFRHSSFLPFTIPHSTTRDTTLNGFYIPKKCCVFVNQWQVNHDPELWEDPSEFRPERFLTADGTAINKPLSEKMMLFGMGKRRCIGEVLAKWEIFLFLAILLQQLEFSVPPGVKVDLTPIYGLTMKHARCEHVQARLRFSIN
# [8] = biological target: Voltage-gated inwardly rectifying potassium channel KCNH2 (Homo sapiens, UniProt Q12809); assay: Inhibition of human ERG transfected in CHO cells by patch clamp assay; format: cell-based; method in brief: as §1
# [9] = Partition coefficient, log P of the compound; format: physicochemical; conditions: octanol/water
# [10] = Drug metabolism in human liver microsomes at 5 uM after 20 mins; format: ADME, Microsome; conditions: read-out: Drug metabolism; method in brief: as §3
# hERG (KCNH2) [11] = biological target: T1, hERG (KCNH2); assay: Inhibition of human ERG transfected in CHO cells at 10 uM by patch clamp assay relative to control; format: cell-based; conditions: CHO cells transfected with human ERG; method in brief: as §1
# Salmonella typhimurium = assay: Mutagenic activity in Salmonella typhimurium by Ames test; format: toxicity, organism-based; conditions: salmonella enterica subsp. enterica serovar typhimurium
# Cytochrome P450 2C19 = Cytochrome P450 2C19 (Homo sapiens, UniProt P33261); assay: Inhibition of CYP2C19 (unknown origin); format: ADME
# [12] = Drug metabolism in rat liver microsomes at 5 uM after 20 mins; format: ADME, Microsome; conditions: read-out: Drug metabolism; method in brief: as §3
# T1 sequence (Q12809 whole entry): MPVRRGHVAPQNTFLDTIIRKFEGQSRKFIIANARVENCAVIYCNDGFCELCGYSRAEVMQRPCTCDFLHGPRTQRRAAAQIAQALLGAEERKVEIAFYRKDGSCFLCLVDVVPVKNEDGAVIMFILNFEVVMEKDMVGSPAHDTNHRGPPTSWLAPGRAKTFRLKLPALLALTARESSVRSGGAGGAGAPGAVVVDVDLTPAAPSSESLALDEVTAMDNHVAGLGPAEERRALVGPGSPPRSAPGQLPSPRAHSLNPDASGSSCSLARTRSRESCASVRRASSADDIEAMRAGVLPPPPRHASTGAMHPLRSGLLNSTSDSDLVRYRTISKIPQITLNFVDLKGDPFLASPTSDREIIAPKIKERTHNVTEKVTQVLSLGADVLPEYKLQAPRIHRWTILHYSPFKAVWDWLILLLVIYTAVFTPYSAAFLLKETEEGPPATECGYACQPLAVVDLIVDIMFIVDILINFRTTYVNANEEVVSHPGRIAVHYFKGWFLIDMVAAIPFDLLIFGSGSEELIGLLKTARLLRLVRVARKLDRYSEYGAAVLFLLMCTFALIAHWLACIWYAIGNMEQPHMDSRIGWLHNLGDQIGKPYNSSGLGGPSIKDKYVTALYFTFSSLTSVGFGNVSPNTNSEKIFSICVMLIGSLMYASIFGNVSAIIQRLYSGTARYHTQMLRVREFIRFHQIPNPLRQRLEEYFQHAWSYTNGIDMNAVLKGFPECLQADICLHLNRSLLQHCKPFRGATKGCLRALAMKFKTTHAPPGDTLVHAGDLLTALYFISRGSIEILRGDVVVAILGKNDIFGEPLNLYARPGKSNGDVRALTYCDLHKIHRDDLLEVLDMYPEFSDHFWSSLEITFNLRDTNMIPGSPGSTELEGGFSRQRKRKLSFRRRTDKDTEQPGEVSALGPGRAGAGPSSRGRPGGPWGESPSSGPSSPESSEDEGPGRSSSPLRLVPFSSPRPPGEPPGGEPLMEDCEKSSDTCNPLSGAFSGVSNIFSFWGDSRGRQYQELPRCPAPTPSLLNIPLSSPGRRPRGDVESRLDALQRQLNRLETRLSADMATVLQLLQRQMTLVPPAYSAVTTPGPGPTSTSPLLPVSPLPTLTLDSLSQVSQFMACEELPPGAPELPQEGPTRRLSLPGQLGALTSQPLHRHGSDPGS
# Cytochrome P450 2C9, sequence (P11712 whole entry): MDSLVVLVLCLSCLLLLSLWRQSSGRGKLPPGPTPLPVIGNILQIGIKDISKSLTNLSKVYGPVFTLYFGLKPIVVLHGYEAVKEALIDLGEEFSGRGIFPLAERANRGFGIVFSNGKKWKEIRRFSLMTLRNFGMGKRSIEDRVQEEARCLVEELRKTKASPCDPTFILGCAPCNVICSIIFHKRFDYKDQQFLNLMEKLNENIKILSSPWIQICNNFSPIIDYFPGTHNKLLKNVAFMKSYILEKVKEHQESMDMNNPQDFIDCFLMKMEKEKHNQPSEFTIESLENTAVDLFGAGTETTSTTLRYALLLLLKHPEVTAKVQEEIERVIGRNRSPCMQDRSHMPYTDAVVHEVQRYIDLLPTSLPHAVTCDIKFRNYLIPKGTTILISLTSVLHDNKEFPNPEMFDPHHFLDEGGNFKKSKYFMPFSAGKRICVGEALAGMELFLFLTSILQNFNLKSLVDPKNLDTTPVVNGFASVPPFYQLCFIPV
# Cytochrome P450 2D6, sequence (P10635 whole entry): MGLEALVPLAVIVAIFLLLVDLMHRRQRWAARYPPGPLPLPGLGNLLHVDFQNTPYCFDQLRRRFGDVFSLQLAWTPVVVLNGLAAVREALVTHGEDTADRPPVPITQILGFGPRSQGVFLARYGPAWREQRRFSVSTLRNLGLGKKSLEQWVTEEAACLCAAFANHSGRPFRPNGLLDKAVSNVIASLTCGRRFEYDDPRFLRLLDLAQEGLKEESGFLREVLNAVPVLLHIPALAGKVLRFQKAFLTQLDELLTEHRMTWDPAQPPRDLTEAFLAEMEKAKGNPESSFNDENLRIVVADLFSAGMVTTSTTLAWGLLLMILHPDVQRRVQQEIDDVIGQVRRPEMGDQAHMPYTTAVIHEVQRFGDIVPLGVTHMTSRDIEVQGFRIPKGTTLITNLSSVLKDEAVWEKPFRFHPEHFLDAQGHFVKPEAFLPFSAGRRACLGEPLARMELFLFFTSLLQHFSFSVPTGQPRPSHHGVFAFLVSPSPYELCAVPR
# Cytochrome P450 3A4, sequence (P08684 whole entry): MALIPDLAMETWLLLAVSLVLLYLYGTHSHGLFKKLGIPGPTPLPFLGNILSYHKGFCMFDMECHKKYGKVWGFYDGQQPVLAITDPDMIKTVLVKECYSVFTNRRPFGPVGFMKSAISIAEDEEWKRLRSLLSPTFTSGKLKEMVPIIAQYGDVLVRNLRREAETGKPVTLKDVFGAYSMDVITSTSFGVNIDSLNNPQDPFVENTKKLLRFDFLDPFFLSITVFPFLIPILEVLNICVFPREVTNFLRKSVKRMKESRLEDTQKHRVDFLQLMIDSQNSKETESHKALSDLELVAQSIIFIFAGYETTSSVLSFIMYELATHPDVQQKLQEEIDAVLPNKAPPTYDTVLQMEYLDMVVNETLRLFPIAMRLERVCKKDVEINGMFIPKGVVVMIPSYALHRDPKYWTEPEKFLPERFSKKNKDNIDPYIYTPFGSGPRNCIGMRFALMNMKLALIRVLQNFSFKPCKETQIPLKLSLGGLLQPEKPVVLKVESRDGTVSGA
# Histamine H3 receptor (Rattus norvegicus, UniProt Q9QYN8), sequence (Q9QYN8 whole entry): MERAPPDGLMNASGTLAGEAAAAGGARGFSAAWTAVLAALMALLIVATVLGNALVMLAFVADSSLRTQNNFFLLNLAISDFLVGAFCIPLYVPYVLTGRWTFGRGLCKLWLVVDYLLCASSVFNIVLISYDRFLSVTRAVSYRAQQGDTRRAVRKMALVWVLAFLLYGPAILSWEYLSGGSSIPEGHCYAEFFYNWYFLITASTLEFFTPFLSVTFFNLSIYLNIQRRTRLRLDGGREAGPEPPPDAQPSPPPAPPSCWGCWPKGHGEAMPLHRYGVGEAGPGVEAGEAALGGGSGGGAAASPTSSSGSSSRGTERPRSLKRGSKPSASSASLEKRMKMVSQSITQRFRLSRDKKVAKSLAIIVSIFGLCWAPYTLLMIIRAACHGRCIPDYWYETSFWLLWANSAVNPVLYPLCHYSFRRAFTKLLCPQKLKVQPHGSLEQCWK
# Voltage-gated inwardly rectifying potassium channel KCNH2, sequence (Q12809 whole entry): as the sequence (Q12809 whole entry) above
# Histamine H3 receptor (Homo sapiens, UniProt Q9Y5N1), sequence (Q9Y5N1 whole entry): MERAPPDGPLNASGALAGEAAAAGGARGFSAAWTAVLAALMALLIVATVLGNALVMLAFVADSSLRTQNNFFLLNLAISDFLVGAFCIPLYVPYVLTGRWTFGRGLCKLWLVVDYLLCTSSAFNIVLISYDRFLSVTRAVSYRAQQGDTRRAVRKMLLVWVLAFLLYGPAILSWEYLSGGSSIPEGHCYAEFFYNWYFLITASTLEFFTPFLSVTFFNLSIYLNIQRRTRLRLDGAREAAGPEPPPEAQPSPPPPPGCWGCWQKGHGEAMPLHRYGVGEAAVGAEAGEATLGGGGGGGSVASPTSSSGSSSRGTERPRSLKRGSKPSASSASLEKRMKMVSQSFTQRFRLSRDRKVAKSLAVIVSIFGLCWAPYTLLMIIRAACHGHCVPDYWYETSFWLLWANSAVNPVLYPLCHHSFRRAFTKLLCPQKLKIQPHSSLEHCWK
compound,measurement,setting,value
Cc1cc(N2CC[C@@H](N3CCC[C@@H]3C)C2)ccc1NC(=O)c1cc(F)ccc1C,IC50,Cytochrome P450 2D6,> 30 µM
same,IC50,Cytochrome P450 2C9,> 30 µM
same,inhibition at 1 µM,hERG (KCNH2) [1],38.8%
same,IC50,Cytochrome P450 3A4,> 30 µM
same,Activity,[2],Non-toxic
same,logD,[3],2.09
same,Ki,Histamine H3 receptor [4],0.018 µM
same,solubility,[5],88.5 µg/mL
same,"metabolised at 20 min, 5 µM",[6],20%
same,Ki,Histamine H3 receptor [7],0.011 µM
same,IC50,Cytochrome P450 2B6,> 30 µM
same,IC50,Cytochrome P450 1A2,> 30 µM
same,IC50,[8],1.8 µM
same,logP,[9],3.55
same,"metabolised at 20 min, 5 µM",[10],5%
same,inhibition at 10 µM,hERG (KCNH2) [11],88.6%
same,Activity,Salmonella typhimurium,Non-toxic
same,IC50,Cytochrome P450 2C19,> 30 µM
same,"metabolised at 20 min, 5 µM",[12],36%

# From ChEMBL document CHEMBL2401654, “Synthesis, characterization, and biological assessment of the four stereoisomers of the H(3) receptor antagonist 5-fluoro-2-methyl-N-[2-methyl-4-(2-methyl[1,3']bipyrrolidinyl-1'-yl)phenyl]benzamide” (Bioorg Med Chem Lett, 2013)
